Laboratory results as given in ChEMBL document CHEMBL1124629, “Syntheses and biological activities of 13-substituted avermectin aglycons” (J Med Chem, 1989).

What was measured:
[1] = Displacement of ivermectin from avermectin receptor of Caenorhabditis elegans
Procedure, shortened: (§1)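 Competitive binding with [22,23-3H2]ivermectin as radioligand, displaced from an avermectin receptor preparation derived from the free-living nematode Caenorhabditis elegans.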

Spodoptera eridania [2] = experiment: Antiparasitic activity against Southern army worm; assay type: functional
Procedure, shortened: (§2)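 Neonate southern armyworm (Spodoptera eridania) larvae placed on bean leaves treated with test compound.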

Tetranychus urticae [3] = experiment: Antiparasitic activity against Tetranychus urticae; assay type: functional
Procedure, shortened: (§3)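 Two-spotted spider mite (Tetranychus urticae) infesting bean plants treated with test compound.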

[4] = system: Trichostrongylus colubriformis; experiment: Antiparasitic activity against Trichostrongylus colubriformis; assay type: functional
Procedure, shortened: (§4)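 Sheep nematode Trichostrongylus colubriformis tested in vivo in a gerbil infection model.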

[5] = Binding radioligand; set-up: species or system Caenorhabditis elegans; procedure, shortened: as §1
Tetranychus urticae [6] = experiment: Antiparasitic activity against two-spotted spider mite Tetranychus urticae on bean plants; assay type: functional; procedure, shortened: as §3
Spodoptera eridania [7] = experiment: Antiparasitic activity against southern army worm Spodoptera eridania; assay type: functional; procedure, shortened: as §2
[8] = system: Trichostrongylus colubriformis; experiment: Antiparasitic activity against sheep parasite Trichostrongylus colubriformis; conditions: in gerbil
[9] = system: Trichostrongylus colubriformis; experiment: Antiparasitic activity against sheep parasite Trichostrongylus colubriformis; assay type: functional; procedure, shortened: as §4

| Molecule | Ki [1] [nM] | Ki [5] [nM] | ED90 (Spodoptera eridania [2]) [p.p.m.] | ED90 (Tetranychus urticae [3]) [p.p.m.] | ED90 [4] [mg/kg] | ED90 (Tetranychus urticae [6]) [p.p.m.] | ED90 (Spodoptera eridania [7]) [p.p.m.] | ED90 [8] [mg/kg] | ED90 [9] [mg/kg] |
| --- | --- | --- | --- | --- | --- | --- | --- | --- | --- |
| CC[C@H](C)[C@H]1O[C@]2(C=C[C@@H]1C)C[C@@H]1C[C@@H](C/C=C(\C)[C@@H](O[C@H]3C[C@H](OC)[C@@H](O[C@H]4C[C@H](OC)[C@@H](O)[C@H](C)O4)[C@H](C)O3)[C@@H](C)/C=C/C=C3\CO[C@@H]4[C@H](O)C(C)=C[C@@H](C(=O)O1)[C@]34O)O2 [ABAMECTIN COMPONENT B1A] |  | 0.1 |  |  |  | 0.05 | 8 | 0.03 |  |
| CC[C@H](C)[C@H]1O[C@]2(CC[C@@H]1C)C[C@@H]1C[C@@H](C/C=C(\C)[C@@H](Cl)[C@@H](C)/C=C/C=C3\CO[C@@H]4[C@H](O)C(C)=C[C@@H](C(=O)O1)[C@]34O)O2 |  |  | <1 | >0.1 | < 0.1 |  |  |  |  |
| CC[C@H](C)[C@H]1O[C@]2(CC[C@@H]1C)C[C@@H]1C[C@@H](CC(N(C)C(C)=O)/C(C)=C\[C@@H](C)/C=C/C=C3\CO[C@@H]4[C@H](O)C(C)=C[C@@H](C(=O)O1)[C@]34O)O2 (some centres not stated) |  | > 100 |  |  |  | >6.25 |  | > 2.5 |  |
| CC[C@H](C)[C@H]1O[C@]2(CC[C@@H]1C)C[C@@H]1C[C@@H](C/C=C(\C)[C@@H](OC)[C@@H](C)/C=C/C=C3\CO[C@@H]4[C@H](O)C(C)=C[C@@H](C(=O)O1)[C@]34O)O2 | 0.6 |  |  |  |  | 1 |  | 0.5 |  |
| CC[C@H](C)[C@H]1O[C@]2(CC[C@@H]1C)C[C@@H]1C[C@@H](C/C=C(\C)C[C@@H](C)/C=C/C=C3\CO[C@@H]4[C@H](O)C(C)=C[C@@H](C(=O)O1)[C@]34O)O2 | 0.9 |  |  |  |  | 0.05 | 0.5 | 0.06 |  |
| CC[C@H](C)[C@H]1O[C@]2(CC[C@@H]1C)C[C@@H]1C[C@@H](C/C=C(\C)[C@H](I)[C@@H](C)/C=C/C=C3\CO[C@@H]4[C@H](O)C(C)=C[C@@H](C(=O)O1)[C@]34O)O2 | 2.4 |  |  | 1.25 | 0.5 |  |  |  |  |
| CC[C@H](C)[C@H]1O[C@]2(CC[C@@H]1C)C[C@@H]1C[C@@H](C/C=C(\C)C(=O)[C@@H](C)/C=C/C=C3\CO[C@@H]4[C@H](O)C(C)=C[C@@H](C(=O)O1)[C@]34O)O2 | 0.6 |  | >0.5 | 6.25 | 0.5 |  |  |  |  |
| IVERMECTIN [listing 1 of 2 here] |  |  |  |  |  | 0.05 | 8 |  | 0.05 |
| CC[C@H](C)[C@H]1O[C@]2(CC[C@@H]1C)C[C@@H]1C[C@@H](C/C=C(C)/C=C(C)\C=C\C=C3/CO[C@@H]4[C@H](O)C(C)=C[C@@H](C(=O)O1)[C@]34O)O2 | 0.8 |  |  |  |  | >6.25 | >1 | > 2.5 |  |
| CC[C@H](C)[C@H]1O[C@]2(CC[C@@H]1C)C[C@@H]1C[C@@H](C/C=C(\C)[C@@H](N)[C@@H](C)/C=C/C=C3\CO[C@@H]4[C@H](O)C(C)=C[C@@H](C(=O)O1)[C@]34O)O2 | > 100 |  |  |  |  | >0.1 | >1 | 0.5 |  |
| CC[C@H](C)[C@H]1O[C@]2(CC[C@@H]1C)C[C@@H]1C[C@@H](C/C=C(\C)[C@@H](O)[C@@H](C)/C=C/C=C3\CO[C@@H]4[C@H](O)C(C)=C[C@@H](C(=O)O1)[C@]34O)O2 [IVM AGLYCONE] | 6.4 |  |  |  |  | 0.5 | >6.25 |  |  |
| CC[C@H](C)[C@H]1O[C@]2(CC[C@@H]1C)C[C@@H]1C[C@@H](C/C=C(\C)[C@@H](F)[C@@H](C)/C=C/C=C3\CO[C@@H]4[C@H](O)C(C)=C[C@@H](C(=O)O1)[C@]34O)O2 | 0.2 |  |  |  |  | 0.05 | >0.5 | < 0.1 |  |
| IVERMECTIN [listing 2 of 2 here] |  | 0.3 |  |  |  |  |  |  |  |

Further lines, with some results ahead:

| Ki [1] [nM] | Ki [5] [nM] | Molecule | ED90 (Spodoptera eridania [2]) [p.p.m.] | ED90 (Tetranychus urticae [3]) [p.p.m.] | ED90 [4] [mg/kg] | ED90 (Tetranychus urticae [6]) [p.p.m.] | ED90 (Spodoptera eridania [7]) [p.p.m.] | ED90 [8] [mg/kg] | ED90 [9] [mg/kg] |
| --- | --- | --- | --- | --- | --- | --- | --- | --- | --- |
| 2.9 |  | CC[C@H](C)[C@H]1O[C@]2(CC[C@@H]1C)C[C@@H]1C[C@@H](C/C=C(\C)[C@H](OCOCCOC)[C@@H](C)/C=C/C=C3\CO[C@@H]4[C@H](O)C(C)=C[C@@H](C(=O)O1)[C@]34O)O2 | >0.25 | 0.01 | < 0.1 |  |  |  |  |
| 0.3 |  | CC[C@H](C)[C@H]1O[C@]2(CC[C@@H]1C)C[C@@H]1C[C@@H](C/C=C(\C)[C@H](F)[C@@H](C)/C=C/C=C3\CO[C@@H]4[C@H](O)C(C)=C[C@@H](C(=O)O1)[C@]34O)O2 |  |  |  | 0.01 | 0.5 | < 0.1 |  |
| > 100 |  | CC[C@H](C)[C@H]1O[C@]2(CC[C@@H]1C)C[C@@H]1C[C@@H](CC(N3CCOCC3)/C(C)=C\[C@@H](C)/C=C/C=C3\CO[C@@H]4[C@H](O)C(C)=C[C@@H](C(=O)O1)[C@]34O)O2 (some centres not stated) |  |  |  | 6.25 |  | > 2.5 |  |
| 2.7 |  | CC[C@H](C)[C@H]1O[C@]2(CC[C@@H]1C)C[C@@H]1C[C@@H](C/C=C(\C)[C@@H](OCOCCOC)[C@@H](C)/C=C/C=C3\CO[C@@H]4[C@H](O)C(C)=C[C@@H](C(=O)O1)[C@]34O)O2 | <1 | 0.05 | > 0.1 |  |  |  |  |
|  | > 100 | CC[C@H](C)[C@H]1O[C@]2(CC[C@@H]1C)C[C@@H]1C[C@@H](CC(O)/C(C)=C\[C@@H](C)/C=C/C=C3\CO[C@@H]4[C@H](O)C(C)=C[C@@H](C(=O)O1)[C@]34O)O2 (some centres not stated) |  |  |  | >6.25 |  |  |  |
| 1 |  | CC[C@H](C)[C@H]1O[C@]2(CC[C@@H]1C)C[C@@H]1C[C@@H](C/C=C(\C)[C@H](Cl)[C@@H](C)/C=C/C=C3\CO[C@@H]4[C@H](O)C(C)=C[C@@H](C(=O)O1)[C@]34O)O2 | 0.5 | 0.25 | 0.1 |  |  |  |  |
|  | 0.3 | CC[C@H](C)[C@H]1O[C@]2(CC[C@@H]1C)C[C@@H]1C[C@@H](C/C=C(C)/C(=N\OC)[C@@H](C)/C=C/C=C3\CO[C@@H]4[C@H](O)C(C)=C[C@@H](C(=O)O1)[C@]34O)O2 |  |  |  | 0.05 | 0.5 | < 0.1 |  |
| 2 |  | CC[C@H](C)[C@H]1O[C@]2(CC[C@@H]1C)C[C@@H]1C[C@@H](C/C=C(\C)[C@H](O)[C@@H](C)/C=C/C=C3\CO[C@@H]4[C@H](O)C(C)=C[C@@H](C(=O)O1)[C@]34O)O2 |  |  |  | 0.05 | >8 | < 0.5 |  |
